Source: paper PMC3858174 (Bioorganic & medicinal chemistry, 2013)

What was measured:
[1] = logPo/w by shake flask method; type: physicochemical
[2] = test system: 5-HT1AR; test: PET imaging in anesthetized baboon; type: in vivo, baboon (Papio anubis)
In short: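 Two fasted male baboons: ketamine 10 mg/kg im, then 1.5–2.0% isoflurane via endotracheal tube, core temperature held at 37 °C. Saline iv line and arterial line placed. 10 min transmission scan, then 111 ± 18 MBq radiotracer as iv bolus. 3-D emission data collected for 180 min. MRI-coregistered regions of interest, left and right averaged.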

[3] = Stability of formulation; type: physicochemical; conditions: 10% ethanol-90% saline; analytical HPLC and radio-TLC
[4] = test system: 5-HT1AR; conditions: 5-HT1AR-rich regions such as hippocampus, amygdala, cortex and cingulate regions; cited from earlier work
[5] = target: 5HT7 (Homo sapiens, UniProt P34969); test: NIMH-PDSP binding assay, 5HT7
[6] = target: T1, Adrenergic α1A (Homo sapiens, UniProt P35348); test: NIMH-PDSP binding assay, Adrenergic α1A
T1 sequence (P35348 1-466): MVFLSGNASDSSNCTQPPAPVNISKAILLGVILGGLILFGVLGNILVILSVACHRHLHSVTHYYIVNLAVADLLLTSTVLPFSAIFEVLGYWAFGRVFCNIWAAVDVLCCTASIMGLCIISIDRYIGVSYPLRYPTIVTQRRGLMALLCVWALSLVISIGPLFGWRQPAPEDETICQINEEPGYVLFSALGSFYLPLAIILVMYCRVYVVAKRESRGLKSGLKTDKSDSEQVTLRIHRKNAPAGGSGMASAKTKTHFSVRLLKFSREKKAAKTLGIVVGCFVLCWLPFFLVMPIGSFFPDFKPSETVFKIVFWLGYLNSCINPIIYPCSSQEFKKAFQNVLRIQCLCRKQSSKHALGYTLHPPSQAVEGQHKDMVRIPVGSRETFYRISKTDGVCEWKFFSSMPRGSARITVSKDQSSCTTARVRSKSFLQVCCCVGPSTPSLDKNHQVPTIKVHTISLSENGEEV

[7] = target: Dopamine3 (Homo sapiens, UniProt P35462); test: NIMH-PDSP binding assay, Dopamine3
[8] = target: Dopamine2 (Homo sapiens, UniProt P14416); test: NIMH-PDSP binding assay, Dopamine2
[9] = target: BZP Rat Brain Site; test: NIMH-PDSP binding assay, BZP Rat Brain Site; conditions: read-out: Ki BZP Rat Brain Site

5HT7, sequence (P34969 whole entry, species assumed): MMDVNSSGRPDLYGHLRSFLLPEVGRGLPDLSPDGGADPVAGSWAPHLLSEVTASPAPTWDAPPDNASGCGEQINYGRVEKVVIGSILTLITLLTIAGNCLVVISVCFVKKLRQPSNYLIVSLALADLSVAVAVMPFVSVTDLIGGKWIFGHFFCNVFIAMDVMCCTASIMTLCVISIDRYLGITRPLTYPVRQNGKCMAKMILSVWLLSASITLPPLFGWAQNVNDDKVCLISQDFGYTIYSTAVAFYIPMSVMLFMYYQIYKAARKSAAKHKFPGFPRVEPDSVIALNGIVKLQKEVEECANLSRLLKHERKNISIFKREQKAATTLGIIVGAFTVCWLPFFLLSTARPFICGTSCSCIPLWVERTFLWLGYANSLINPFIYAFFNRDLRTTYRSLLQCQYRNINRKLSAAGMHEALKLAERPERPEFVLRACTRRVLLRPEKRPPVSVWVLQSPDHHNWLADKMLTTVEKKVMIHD
Dopamine3, sequence (P35462 whole entry): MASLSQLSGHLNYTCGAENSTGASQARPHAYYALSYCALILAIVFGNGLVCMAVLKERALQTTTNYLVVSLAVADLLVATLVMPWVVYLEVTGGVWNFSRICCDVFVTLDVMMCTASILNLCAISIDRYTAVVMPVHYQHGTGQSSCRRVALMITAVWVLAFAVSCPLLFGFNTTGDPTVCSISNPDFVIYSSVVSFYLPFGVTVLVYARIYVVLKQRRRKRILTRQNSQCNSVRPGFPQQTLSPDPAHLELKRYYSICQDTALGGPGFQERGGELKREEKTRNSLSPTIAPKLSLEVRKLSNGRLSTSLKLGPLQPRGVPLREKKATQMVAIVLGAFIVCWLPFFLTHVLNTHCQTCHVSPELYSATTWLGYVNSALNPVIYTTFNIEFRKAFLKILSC
Dopamine2, sequence (P14416 whole entry): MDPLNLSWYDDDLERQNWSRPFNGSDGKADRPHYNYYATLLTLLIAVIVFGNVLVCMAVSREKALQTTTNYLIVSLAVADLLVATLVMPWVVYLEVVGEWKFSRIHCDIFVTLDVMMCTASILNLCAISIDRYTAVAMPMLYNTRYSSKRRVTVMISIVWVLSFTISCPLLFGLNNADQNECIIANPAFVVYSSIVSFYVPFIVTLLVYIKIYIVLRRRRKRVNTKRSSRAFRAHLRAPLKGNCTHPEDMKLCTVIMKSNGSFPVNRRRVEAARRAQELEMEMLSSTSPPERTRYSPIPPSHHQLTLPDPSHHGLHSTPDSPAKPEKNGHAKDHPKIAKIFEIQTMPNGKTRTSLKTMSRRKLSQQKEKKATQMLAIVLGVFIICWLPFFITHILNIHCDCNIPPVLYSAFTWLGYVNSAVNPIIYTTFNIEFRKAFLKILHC

Cn1c(=O)cnn(CCCCN2CCN(c3ccccc3OCC[18F])CC2)c1=O [[^18F]FECUMI-101, [18F]2-(4-(4-(2-(2-fluoroethoxy)phenyl)piperazin-1-yl)butyl)-4-methyl-1,2,4-triazine-3,5(2H,4H)-dione]
logPo/w [1]: 1.2
BBB penetration ([2]; anesthetized baboon, 111 ± 18 MBq i.v.): penetrates the BBB
in vivo radio[18F]defluorination (skull image) ([2]; baboon PET): No skull image
Stability of radioproduct in formulation, no significant de[18F]fluorination [3]: up to 4 h

Cn1c(=O)cnn(CCCCN2CCN(c3ccccc3O[11CH3])CC2)c1=O [[^11C]CUMI-101]
lower BPF in comparison with [11C]WAY-100635 scans [4]: ~ 50%

Cn1c(=O)cnn(CCCCN2CCN(c3ccccc3OCCF)CC2)c1=O [FECUMI-101, 2-(4-(4-(2-(2-fluoroethoxy)phenyl)piperazin-1-yl)butyl)-4-methyl-1,2,4-triazine-3,5(2H,4H)-dione]
selectivity to 5-HT1A over 5-HT7 [5]: 172 fold

COc1ccccc1N1CCN(CCCCn2ncc(=O)n(C)c2=O)CC1 [CUMI-101]
less affinity for α1A AR in comparison to 5-HT1AR [6]: 45 fold
Ki Dopamine3 [7]: did not show any significant binding
Ki Dopamine2 [8]: did not show any significant binding
Ki [9]: > 10 µM
